Reference: article PMC8570090 (Bioorganic & medicinal chemistry letters, 2020)

How the values were obtained:
[1] = Stability of PI-103BE; format: in vitro ADME; conditions: species found after treatment with PI-103BE (9); for Fraction in culture medium: all time points
[2] = Single dose pharmacokinetics in mice, intraperitoneal injection; format: in vivo
[3] = Single dose pharmacokinetics in mice, oral gavage; format: in vivo; conditions: single oral dose 10 mg/kg
Outline: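 Female ovariectomized Nu/Nu mice, 4–6 weeks old (n = 5), received a single 10 mg/kg dose by gavage in 5% DMSO/40% PEG 400/55% saline. Orbital-sinus blood was drawn at 0.5, 1, 3, 8 and 24 h, with one sampling per group, into EDTA. Plasma was separated at 4 °C and frozen at −80 °C. Drug and metabolites were quantified by C18 UHPLC–MS (formic acid water/acetonitrile gradient).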

[4] = test system: human lung carcinoma A549; experiment: In vitro antiproliferative assay; format: cell-based; conditions: Fig. 5
Outline: (§1)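 Cells seeded at 50,000 per well in DMEM with 5% FBS. Exposed for 4 days to test compound at 6 concentrations, with DMSO vehicle and a reference compound as positive control. Cell numbers counted on a Coulter counter. Survival ratio is treated over vehicle cell number. IC50 taken from dose-response curves. Run in triplicate, mean ± SD.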

[5] = test system: human breast adenocarcinoma MDA-MB-231; experiment: In vitro antiproliferative assay; format: cell-based; conditions: Fig. 5
Outline: as §1

[6] = test system: human cervical cancer HeLa; experiment: In vitro antiproliferative assay; format: cell-based; conditions: Fig. 5
Outline: as §1

[7] = test system: human prostate carcinoma 22Rv1; experiment: In vitro antiproliferative assay; format: cell-based; conditions: Fig. 5
Outline: as §1

[8] = test system: panel of cancer cell lines; experiment: In vitro antiproliferative activity, panel of six cancer cell lines; format: cell-based, human; conditions: IC50 ratio across A549, MDA-MB-231, HeLa, 22Rv1, PC-3, SKOV-3
Outline: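 Cells plated at 50,000 per well in DMEM with 5% FBS and exposed for 4 days to test compound at 6 doses. DMSO served as vehicle control and the parent inhibitor as positive control. Cells were counted on a Coulter counter. Survival ratio is treated over vehicle cell number, and IC50 is taken from dose-response curves. Run in triplicate, mean ± SD.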

Compound	Fraction of total drug content in cell culture media ([1]; 0.5 h) [%]	Fraction of total drug content in cell culture media ([1]; 1 h) [%]	Fraction of total drug content in cell culture media ([1]; 3 h) [%]	Fraction of total drug content in cell culture media ([1]; 8 h) [%]	Fraction of total drug content in cell culture media ([1]; 24 h) [%]	Fraction in culture medium [1] [%]	Peak plasma concentration of PI-103, times lower than after i.p. PI-103BE ([2]; 10 mg/kg IP, 7-treated vs PI-103BE-treated) [times]	Oral bioavailability [3]	Antiproliferative activity [4]	Antiproliferative activity [5]	Antiproliferative activity [6]	Antiproliferative activity [7]	Concentration in cell culture media ([1]; 3 h) [nM]	Concentration in cell culture media ([1]; 8 h) [nM]	Concentration in cell culture media ([1]; 24 h) [nM]	PI-103BE in plasma ([2]; 10 mg/kg IP of labelled compound, analyte PI-103BE)	Times less potent than PI-103 (7) [8]
Oc1cccc(-c2nc(N3CCOCC3)c3oc4ncccc4c3n2)c1 [PI-103 (7), 3-(4-Morpholinopyrido[3′,2′:4,5]furo[3,2-d]pyrimidin-2-yl)phenol, reference compound]	2.02	2.52	3.30	3.27	3.81	< 4	10	no oral bioavailability	–	–	–	–	–	–	–	–	–
OB(O)c1cccc(-c2nc(N3CCOCC3)c3oc4ncccc4c3n2)c1 [PI-103BA (10), (3-(4-Morpholinopyrido[3′,2′:4,5]furo[3,2-d]pyrimidin-2-yl)phenyl)boronic acid]	97.95	–	96.70	96.73	96.19	> 95	–	–	dose dependent antiproliferative activities	dose dependent antiproliferative activities	dose dependent antiproliferative activities	dose dependent antiproliferative activities	–	–	–	–	–
CC1(C)OB(c2cccc(-c3nc(N4CCOCC4)c4oc5ncccc5c4n3)c2)OC1(C)C [PI-103BE (9), 4-Morpholino-2-(3-(4,4,5,5-tetramethyl-1,3,2-dioxaborolan-2-yl)phenyl)pyrido[3′,2′:4,5] furo[3,2-d]pyrimidine]	1.61	0.32	0	0	0	–	–	–	–	–	–	–	0	0	0	no PI-103BE was detected in plasma	3 ~ 24 times
